Screens deposited in PubChem BioAssay by Columbia University Molecular Screening Center.
Only a selection was taken, and hits are over-represented in it overall.
INS promoter act: TRM-6 insulin promoter activation | TRM-6 cells (human fetal islet line), insulin promoter eGFP reporter, imaging; plate-scaled: unstimulated 0, stimulated control 100 | activation, % at 2 µM | hit rate 0.81% among 130,000;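 active means activation at 2 µM above a set limit, confirmed on inspection of the cell images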;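 further: share of cells whose green reporter signal exceeds an intensity cutoff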
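test system = TRM-6 insulin promoter–eGFP reporter cells | benchmarks = stimulated versus unstimulated wells as plate controls | read-out basis = percent cells above green-intensity threshold, converted to percent activation versus plate controls | detection = fixed-cell fluorescence microscopy, eGFP plus Hoechst | incubation = tamoxifen pre-incubation 15 h overnight, then compound exposure 48 h at 37 °C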
The depositor's hits bear a star; [ ] = another dose, or the depositor's remark.

SMILES	INS promoter act
CNS(=O)(=O)c1ccc(OC)c(-c2nnc3c4ccccc4c(C)nn23)c1	-7
O=[N+]([O-])c1ccc(NC(=S)N2CCc3ccccc3C2)cc1	-3
O=C(CO/N=C/c1ccc2c(c1)OCO2)Nc1cccc(Br)c1	-7
COC1=C(OC)c2ccccc2C(C(=O)O)N/C1=C(/C)Nc1ccncc1 (stereo not drawn)	-4
CC1(C)C(=O)OC(/C=C\c2ccccc2)C(C)(C)C1=O (stereo not drawn)	6
C(#Cc1ccccc1)C[N+]1(CC#Cc2ccccc2)CCCC1	-5
COCCNC(=O)COc1ccc(Br)cc1Cl	-7
CCOc1ccccc1CN1CCN(S(C)(=O)=O)CC1	0
Cn1nnnc1SCC(=O)N1c2ccccc2Sc2ccccc21	-9
CCc1nnc(NC(=O)c2ccc3c(c2)C(=O)N(C(C)(C)C)C3=O)s1	-5
CCOc1cc(S(=O)(=O)Nc2ccccn2)ccc1F	464*
CCCCC(=O)N(CCOC)c1nnc(-c2ccc(OC)cc2)s1	3
COc1cc(/C=N/NC(=O)c2ccoc2C)cc(OC)c1OC	3
CN1CCC(=NNC(=O)CN(c2ccc(Oc3ccccc3)cc2)S(C)(=O)=O)CC1	454*
CC1CCCC(C)N1C(=O)c1cc2ncc(CCCl)cn2n1 (stereo not drawn)	0
CC(C)(C)C1CCC(=NOC(=O)c2ccc(F)cc2)CC1 (stereo not drawn)	0
Cc1sc2ccccc2[n+]1CCC(C)S(=O)(=O)[O-] (stereo not drawn)	9
CCN(CC)c1ccc(/C=C/C(=O)C2C(=O)C=C(C)OC2=O)cc1 (stereo not drawn)	809*[fluoresces]
Cc1ncc(CSc2nnnn2-c2ccccc2)c(N)n1	219
COc1ccc(/C=C(\NC(=O)c2ccc([N+](=O)[O-])cc2)C(=O)N2CCOCC2)cc1	0
COc1cc(C(=O)NCC(c2ccccc2)N(C)C)ccc1OCC(=O)N1CCOCC1 (stereo not drawn)	-9
CCOC(=O)c1sc2nc(C)c3c(c2c1N)CC(C)(C)OC3	-9
Cc1ccc(-c2cc(C(=O)Nc3nn[nH]n3)c3ccccc3n2)cc1	8
Cc1ccc(C(C#N)N2CCOCC2)cc1 (stereo not drawn)	-30
COc1ccc(CCNC(=O)CSc2nc3ccccc3o2)cc1	0
SMILES	INS promoter act
CCc1c(C)c(C#N)c2nc3ccccc3n2c1N1CCN(c2cc(C)ccn2)CC1	-3
CCc1ccc(CN2C(=O)c3ccccc3C2C(=O)NCc2cccnc2)cc1 (stereo not drawn)	3
O=C(Nc1cc(Cl)cc(Cl)c1)c1ccc(Cn2c(=O)[nH]c3ccsc3c2=O)cc1	-61
CCc1nnc(NC(=O)CN2CCN(c3ccc(Cl)cc3)CC2)s1	117
CC1(C)O[C@H]2OC([C@H](O)CON3C(=O)c4ccccc4C3=O)[C@H](O)[C@H]2O1 (stereo partly drawn)	264*
N/C(=N\c1nc2c(c(=O)[nH]1)CCC2)Nc1cccc2ccccc12	4
Cc1ccn2c(c1)nc(=S)n2C(=O)c1ccco1	0
COc1ccccc1C(C)NC(=O)CCOc1cccc(C)c1 (stereo not drawn)	-8
COC(=O)c1ccc(NC(=O)COc2ccc(S(=O)(=O)NC(C)(C)C)cc2)cc1	443*
COc1cc(/C=N/NC(=O)c2ccncc2)ccc1OC(=O)c1ccc([N+](=O)[O-])cc1	-100
CCn1c(=O)cc(OCC(=O)Nc2cc(C)ccn2)c2ccccc21	6
Cc1ccccc1NC(=O)c1c(Cl)nc(C)c(Cl)c1C	156
Cc1nnc(-c2cnn(C)c2N)n1Cc1cccc(Cl)c1	-89
Cc1cccc(C)c1N1CC(=O)N(c2c(C)cccc2C)CC1=O	8
O=C(OCC(=O)N1CCc2ccccc21)c1c2c(nc3ccccc13)CCCCC2	-9
O=C(COC(=O)CCSc1ccccc1)NCc1ccc(F)cc1	0
Cn1cc(Br)c(C(=O)Nc2nccs2)n1	8
COc1ccc(CNC(=O)Cn2cncn2)cc1OC	-89
CCCc1[nH]nc2c1C1(CCOC1C)C(C#N)=C(N)O2 (stereo not drawn)	8
CCOC(=O)C(=O)Nc1cc(Cl)ccc1C	-4
CN(C)c1ccc(/C=N/N=C/c2ccccc2O)cc1	3
CCOC(=O)c1cnc(SCc2cccc3ccccc23)nc1N	0
O=C(NNC(=O)[C@H]1CC=CC[C@H]1C(=O)O)c1ccc(Cl)cc1Cl	0
O=C(c1ccc(Oc2ccccc2)cc1)c1nc2c(n1O)CCCC2	0
COc1ccc(N2C(=O)CC(Sc3nc4ccccc4s3)C2=O)cc1OC (stereo not drawn)	-7
SMILES	INS promoter act
O=C(O)CCC(=O)N1CCN(c2cccc(Cl)c2)CC1	467*
Cc1ccc(/C=C/C(=O)NCCc2c[nH]c3ccccc23)o1	467*
CCOC(=O)c1cc2ccc(OC)cc2oc1=O	5
Cc1cccn2c(=O)c(C=NCCO)c(NCc3ccco3)nc12	9
O=C(c1ccc(F)cc1)c1cn[nH]c1-c1ccccc1O	171*
O=C(COc1ccccc1)N/N=C/c1ccc(O[C@@H]2O[C@H](CO)[C@@H](O)[C@H](O)[C@H]2O)cc1	4
Cc1cc(C)n(CC(O)Cn2c3ccccc3c3ccccc32)n1 (stereo not drawn)	314
O=C(c1ccc(-c2ccc([N+](=O)[O-])cc2)o1)N1CCCCC1	-7
CC[N+]1=C(C)C(C)(C)c2cc(C)ccc21	488*
CCOc1cccc(C(=O)NC2CCCCC2)c1	147
CCOC(=O)c1cnc(SCc2ccc(C(C)(C)C)cc2)nc1N	514*
N#CC(=C1CCCC1)c1nc(-c2ccccc2)cs1	3
OCCCc1n[nH]c(=S)n1-c1ccccc1	-7
Cc1ccccc1OCCCC(=O)Nc1nncs1	9
Cc1cc(N)nc2nc(C(F)(F)F)nn12	800*
O=[N+]([O-])c1ccc(S(=O)(=O)N2CCN=C2SCc2cccnc2)cc1	-7
COc1cc(CNCc2cccs2)ccc1OCC(=O)NC(C)(C)C	125*
COn1c(=O)c(-c2cccs2)[n+]([O-])c2ccccc21	87*
COc1cccc(-c2nnc(SCC(N)=O)n2-c2ccc(Cl)cc2)c1	0
O=C1CCSc2ccc(Cl)cc2N1Cc1ccc(Cl)cc1	4
O=C1NC(=O)/C(=C\c2ccc(Oc3ccc([N+](=O)[O-])cn3)cc2)S1	-7
COc1cccc2c1C(=O)c1c(O)c3c(c(O)c1C2=O)C[C@@](O)(C(C)=O)C[C@@H]3O[C@H]1C[C@H](N)[C@H](O)[C@H](C)O1	354*
CCCSc1nc(O)c(C(c2ccc(OC)c(O)c2)c2c(O)nc(SCCC)n(C)c2=O)c(=O)n1C	10
CC(=S)c1c(C)cc2cc(C)ccn12	-2
O=C(c1nn(Cc2ccccc2)c(=O)c2ccccc12)N1CCN(C/C=C/c2ccccc2)CC1	-3
